Assay results taken from ChEMBL document CHEMBL1773017, “The identification of 4,7-disubstituted naphthoic acid derivatives as UDP-competitive antagonists of P2Y14” (Bioorg Med Chem Lett, 2011).

Experiments:
[1] = target: T1, P2Y purinoceptor 14 (Mus musculus, UniProt Q9ESG6); assay: Antagonist activity at mouse P2Y14 receptor expressed in HEK293 cells assessed as calcium flux by FLIPR assay; format: functional, cell-based
T1 sequence (Q9ESG6 whole entry): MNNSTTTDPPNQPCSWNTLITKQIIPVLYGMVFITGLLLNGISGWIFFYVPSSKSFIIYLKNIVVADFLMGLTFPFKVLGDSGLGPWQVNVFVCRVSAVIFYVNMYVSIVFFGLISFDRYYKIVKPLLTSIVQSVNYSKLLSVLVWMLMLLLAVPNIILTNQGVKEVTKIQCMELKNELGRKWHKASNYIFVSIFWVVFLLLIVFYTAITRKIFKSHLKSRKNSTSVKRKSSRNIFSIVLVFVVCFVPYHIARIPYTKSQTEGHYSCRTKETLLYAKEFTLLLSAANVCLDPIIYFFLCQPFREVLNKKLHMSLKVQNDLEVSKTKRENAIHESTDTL

[2] = Antagonist activity at chimpanzee P2Y14 receptor expressed in HEK293 cells assessed as calcium flux by FLIPR assay; format: functional, cell-based; conditions: Pan troglodytes
[3] = Displacement of [3H]-UDP from chimpanzee P2Y14 receptor expressed in HEK293 cells; format: cell-based, Pan troglodytes
[4] = Metabolic stability in C57BL/6 mouse Hepatocyte assessed as parent compound remaining at 20 uM after 2 hrs; format: ADME, cell-based; conditions: hepatocytes, read-out: Stability
In short: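 Hepatocytes were isolated from mouse liver by two-step perfusion with 50 U/mL collagenase. Compound was incubated with the hepatocytes for 2 h, and metabolic stability was read out as the percentage of parent drug remaining.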

[5] = Oral bioavailability in C57BL/6 mouse at 50 mg/kg, po administered in 5% Tween-80; format: ADME, organism-based; conditions: in vivo
In short: (§1)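 C57BL/6 mice were dosed orally at 50 mg/kg (one analog at 25 mg/kg) in 5% Tween-80. They were also dosed intravenously at 2 mg/kg in 60% PEG-200. Oral bioavailability, half-life and intrinsic clearance come from these dosings.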

[6] = tested on: Mus musculus; assay: Intrinsic clearance in C57BL/6 mouse at 2 mg/kg, iv administered in 60% PEG-200; format: ADME, organism-based; design: dose 2 mg/kg, route intravenous; conditions: in vivo; in short: as §1
[7] = Half life in C57BL/6 mouse at 50 mg/kg, po and 2 mg/kg, iv; format: ADME, organism-based; conditions: in vivo; in short: as §1
[8] = Cmax in C57BL/6 mouse at 50 mg/kg, po administered in 5% Tween-80; format: ADME, organism-based; design: dose 50 mg/kg, route oral; conditions: in vivo; in short: as §1
[9] = tested on: Mus musculus; assay: Drug metabolism in Mrp2 (-/-) mouse assessed as (2S,3S,4S,5R,6S)-6-(7-(4-fluoro-2,6-dimethylbenzyloxy)-4-(thiophen-3-yl)-2-naphthoyloxy)-3,4,5-trihydroxytetrahydro-2H-pyran-2-carboxylic acid recovery in bile at 2 mg/kg, po up to 24 hrs; conditions: in vivo
[10] = Oral bioavailability in C57BL/6 mouse at 25 mg/kg, po administered in 5% Tween-80; format: ADME, organism-based; conditions: in vivo; in short: as §1
[11] = Cmax in C57BL/6 mouse at 25 mg/kg, po administered in 5% Tween-80; format: ADME, organism-based; design: dose 25 mg/kg, route oral; conditions: in vivo; in short: as §1

| Compound | IC50 [1] [nM] | IC50 [2] [nM] | Ki [3] [nM] | remaining at 2 h, 20 µM [4] [%] | bioavailability [5] [%] | CL [6] [mL/min/kg] | half-life [7] [h] | Cmax [8] [µM] | Activity [9] [%] | bioavailability [10] [%] | Cmax [11] [µM] |
| --- | --- | --- | --- | --- | --- | --- | --- | --- | --- | --- | --- |
| O=C(O)c1cc(-c2ccccc2)c2ccc(OCc3ccccc3)cc2c1 | 3500 | 3500 | 160 |  |  |  |  |  |  |  |  |
| COc1ccc2c(-c3ccccc3)cc(C(=O)O)cc2c1 |  |  | 4000 |  |  |  |  |  |  |  |  |
| O=C(O)c1cc(-c2ccccc2)c2ccc(Oc3ccccc3)cc2c1 | 4900 | 4100 | 1500 |  |  |  |  |  |  |  |  |
| O=C(O)c1ccc(COc2ccc3c(-c4ccccc4)cc(C(=O)O)cc3c2)cc1 | > 13000 | > 40000 |  |  |  |  |  |  |  |  |  |
| O=C(O)c1cc(-c2ccccc2)c2ccc(OCc3c(Cl)cccc3Cl)cc2c1 | 190 | 91 | 29 |  |  |  |  |  |  |  |  |
| Cc1cccc(C)c1COc1ccc2c(-c3ccccc3)cc(C(=O)O)cc2c1 | 110 | 41 | 42 |  |  |  |  |  |  |  |  |
| Cc1cccc(C)c1OCc1ccc2c(-c3ccccc3)cc(C(=O)O)cc2c1 | 2100 | 1500 | 340 |  |  |  |  |  |  |  |  |
| Cc1cccc(C)c1COc1ccc2c(OCc3ccccc3)cc(C(=O)O)cc2c1 | 110 | 89 | 21 |  |  |  |  |  |  |  |  |
| O=C(O)c1cc(-c2ccsc2)c2ccc(-c3ccc(OC(F)(F)F)cc3)cc2c1 | 54 | 14 | 29 | 62 |  | 18 | 1.1 |  |  | 92 | 18 |
| O=C(O)c1cc2cc(-c3ccc(OC(F)(F)F)cc3)ccc2c(-c2ccsc2)c1O | 1300 | 490 | 170 | 93 |  | 7.6 | 13 | 34 |  |  |  |
| O=C(O)c1cc(-c2cscc2C(O)(C(F)(F)F)C(F)(F)F)c2ccc(-c3ccc(OC(F)(F)F)cc3)cc2c1 | 350 | 91 | 54 | 91 | 45 | 1.9 | 4.1 | 37 |  |  |  |
| CS(=O)(=O)c1cscc1-c1cc(C(=O)O)cc2cc(-c3ccc(OC(F)(F)F)cc3)ccc12 |  | 86 | 32 | 16 | 4 | 3.7 | 3.2 | 16 |  |  |  |
| O=C(O)c1cc(-c2ccc(C(O)C(F)(F)F)cc2)c2ccc(-c3ccc(C(F)(F)F)cc3)cc2c1 (stereo not drawn) | 13 | 5 | 14 |  |  |  |  |  |  |  |  |
| O=C(O)c1cc(-c2ccc([C@H](O)C(F)(F)F)cc2)c2ccc(-c3ccc(C(F)(F)F)cc3)cc2c1 | 51 | 11 | 21 |  |  |  |  |  |  |  |  |

The remaining compounds from weak to strong by IC50 [2], led by results:

| IC50 [1] [nM] | IC50 [2] [nM] | Ki [3] [nM] | remaining at 2 h, 20 µM [4] [%] | bioavailability [5] [%] | CL [6] [mL/min/kg] | half-life [7] [h] | Cmax [8] [µM] | Activity [9] [%] | bioavailability [10] [%] | Cmax [11] [µM] | Compound |
| --- | --- | --- | --- | --- | --- | --- | --- | --- | --- | --- | --- |
| 13000 | 6500 |  |  |  |  |  |  |  |  |  | Cc1cccc(C)c1COc1ccc2ccc(C(=O)O)cc2c1 |
| 380 | 110 | 110 | 85 | 129 | 3.3 | 4.3 | 89 |  |  |  | O=C(O)c1cc2cc(-c3ccc(OC(F)(F)F)cc3)ccc2c(-c2ccsc2)c1F |
| 20 | 7 | 7 |  |  |  |  |  |  |  |  | CS(=O)(=O)c1ccc(-c2cc(C(=O)O)cc3cc(-c4ccc(C(F)(F)F)cc4)ccc23)cc1 |
| 26 | 6 | 16 |  |  |  |  |  |  |  |  | Cc1cccc(C)c1COc1ccc2c(-c3ccsc3)cc(C(=O)O)cc2c1 |
| 14 | 4 | 14 | 8 | 12 | 7.1 | 2.7 | 23 | > 99 |  |  | Cc1cc(F)cc(C)c1COc1ccc2c(-c3ccsc3)cc(C(=O)O)cc2c1 |
| 4 | 1 | 10 |  |  |  |  |  |  |  |  | O=C(O)c1cc(-c2ccc([C@@H](O)C(F)(F)F)cc2)c2ccc(-c3ccc(C(F)(F)F)cc3)cc2c1 |
| 8 | 1 | 4 | 39 | 67 | 1.6 | 3 | 113 |  |  |  | O=C(O)c1cc(-c2ccc([C@@H](O)C(F)F)cc2)c2ccc(-c3ccc(C(F)(F)F)cc3)cc2c1 |
